Results as given in ChEMBL document CHEMBL1140915, “Second-generation highly potent and selective inhibitors of the hepatitis C virus NS3 serine protease” (J Med Chem, 2009).

How the values were obtained:
[1] = Inhibition of HCV NS3 protease in absence of human serum; set-up: species or system Hepacivirus hominis
How it was run: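 Continuous enzymatic assay using NS4A-tethered single-chain HCV NS3 serine protease, without human serum. Ki* is the equilibrium constant, which includes the reversible covalent ketone–serine bond. Compounds were tested as P1 diastereomer mixtures (2:1 to 1:2) that equilibrate rapidly under assay conditions.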

[2] = Selectivity for HCV NS3 protease over human neutrophil elastase
How it was run: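 Compounds were also assayed against human neutrophil elastase. Selectivity is expressed as the HNE/HCV ratio of the two enzyme potencies.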

[3] = system: Hepatitis C virus; test: Antiviral activity against HCV assessed as inhibition of virus replication by cell based assay in absence of human serum; type: functional, Hepacivirus hominis
How it was run: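 Replicon-based cellular assay run without human serum. EC90 is the concentration that inhibits replicon replication by 90%. Compounds were tested as rapidly equilibrating P1 diastereomer mixtures.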

Ki [1] | Ratio [2] | EC90 [3] | SMILES
7 nM | 6400 | 40 nM | C=CCNC(=O)C(=O)C(CC1CCC1)NC(=O)[C@@H]1[C@@H]2[C@H](CN1C(=O)[C@@H](NC(=O)N[C@@H](CN1C(=O)CC(C)(C)CC1=O)C(C)(C)C)C(C)(C)C)C2(C)C (some centres not stated)
5 nM | 6100 | 30 nM | CCCCC(NC(=O)[C@@H]1[C@@H]2[C@H](CN1C(=O)[C@@H](NC(=O)N[C@@H](CN1C(=O)CC(C)(C)CC1=O)C(C)(C)C)C(C)(C)C)C2(C)C)C(=O)C(=O)NC1CC1 (some centres not stated)
5 nM | 9500 | 70 nM | C=CCNC(=O)C(=O)C(CCCC)NC(=O)[C@@H]1[C@@H]2[C@H](CN1C(=O)[C@@H](NC(=O)N[C@@H](CN1C(=O)C3CC3C1=O)C(C)(C)C)C(C)(C)C)C2(C)C (some centres not stated)
14 nM | 1100 | 40 nM | CCCCC(NC(=O)[C@@H]1[C@@H]2[C@H](CN1C(=O)[C@@H](NC(=O)N[C@@H](CN1C(=O)CC(C)(C)CC1=O)C(C)(C)C)C(C)(C)C)C2(C)C)C(=O)C(=O)NCc1ccccc1 (some centres not stated)
30 nM | 500 | 750 nM | C=CCNC(=O)C(=O)C(CCCC)NC(=O)[C@@H]1[C@@H]2[C@H](CN1C(=O)[C@@H](NC(=O)N[C@@H](CN1C(=O)c3ccccc3C1=O)C(C)(C)C)C(C)(C)C)C2(C)C (some centres not stated)
19 nM | 1200 | 250 nM | C=CCNC(=O)C(=O)C(CCCC)NC(=O)[C@@H]1[C@@H]2[C@H](CN1C(=O)[C@@H](NC(=O)N[C@@H](CN1C(=O)CN(C)C1=O)C(C)(C)C)C(C)(C)C)C2(C)C (some centres not stated)
11 nM | 2500 | 250 nM | C=CCNC(=O)C(=O)C(CCCC)NC(=O)[C@@H]1[C@@H]2[C@H](CN1C(=O)[C@@H](NC(=O)N[C@@H](CN1C(=O)NC(C)(C)C1=O)C(C)(C)C)C(C)(C)C)C2(C)C (some centres not stated)
22 nM | 2500 | 80 nM | CCCCC(NC(=O)[C@@H]1[C@@H]2[C@H](CN1C(=O)[C@@H](NC(=O)N[C@@H](CN1C(=O)CC(C)(C)CC1=O)C(C)(C)C)C(C)(C)C)C2(C)C)C(=O)C(=O)NCc1ccccn1 (some centres not stated)
7 nM | 3100 | 35 nM | C=CCNC(=O)C(=O)C(CCCC)NC(=O)[C@@H]1[C@@H]2[C@H](CN1C(=O)[C@@H](NC(=O)N[C@@H](CN1C(=O)CCC(C)(C)C1=O)C(C)(C)C)C(C)(C)C)C2(C)C (some centres not stated)
8 nM | 7200 | 500 nM | C=CCNC(=O)C(=O)C(CCCC)NC(=O)[C@@H]1[C@@H]2[C@H](CN1C(=O)[C@@H](NC(=O)NC(CN1C(=O)COCC1=O)C(C)(C)C)C(C)(C)C)C2(C)C (single isomer, unassigned)
6 nM | 3800 | 200 nM | C=CCNC(=O)C(=O)C(CCCC)NC(=O)[C@@H]1[C@@H]2[C@H](CN1C(=O)[C@@H](NC(=O)NC(CN1C(=O)CC3(CCCC3)CC1=O)C(C)(C)C)C(C)(C)C)C2(C)C (single isomer, unassigned)
8 nM | 2500 | 40 nM | C=CCNC(=O)C(=O)C(CCCC)NC(=O)[C@@H]1[C@@H]2[C@H](CN1C(=O)[C@@H](NC(=O)NC(CN1C(=O)CC(C)(CC)CC1=O)C(C)(C)C)C(C)(C)C)C2(C)C (single isomer, unassigned)
13 nM | 2000 | 230 nM | C=CCNC(=O)C(=O)C(CCCC)NC(=O)[C@@H]1[C@@H]2[C@H](CN1C(=O)[C@@H](NC(=O)NC(CN1C(=O)CCC1=O)C(C)(C)C)C(C)(C)C)C2(C)C (single isomer, unassigned)
6 nM | 7000 | 60 nM | C=CCNC(=O)C(=O)C(CCCC)NC(=O)[C@@H]1[C@@H]2[C@H](CN1C(=O)[C@@H](NC(=O)NC(CN1C(=O)C3CCC(C3)C1=O)C(C)(C)C)C(C)(C)C)C2(C)C (single isomer, unassigned)
